Results on one compound are retold here after ChEMBL document CHEMBL3286393 (J Med Chem, 2014).

Data set [1] deals with Prostaglandin G/H synthase 1 (Homo sapiens, UniProt P23219). Kind of data set: Inhibition of COX1-mediated PGE2 production in human platelets assessed as formation of 12-HHT using arachidonic acid as substrate preincubated for 5 mins measured after 5 mins by RP-HPLC analysis. Put shortly: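 Washed human platelets, 10⁸/mL in PBS pH 7.4 with 1 mM CaCl2: 5 min compound preincubation at room temperature, then 1 min at 37 °C. Arachidonic acid 5 μM added; 5 min at 37 °C. 12-HHT extracted and measured by RP-HPLC.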
Chain of Prostaglandin G/H synthase 1 (P23219 whole entry): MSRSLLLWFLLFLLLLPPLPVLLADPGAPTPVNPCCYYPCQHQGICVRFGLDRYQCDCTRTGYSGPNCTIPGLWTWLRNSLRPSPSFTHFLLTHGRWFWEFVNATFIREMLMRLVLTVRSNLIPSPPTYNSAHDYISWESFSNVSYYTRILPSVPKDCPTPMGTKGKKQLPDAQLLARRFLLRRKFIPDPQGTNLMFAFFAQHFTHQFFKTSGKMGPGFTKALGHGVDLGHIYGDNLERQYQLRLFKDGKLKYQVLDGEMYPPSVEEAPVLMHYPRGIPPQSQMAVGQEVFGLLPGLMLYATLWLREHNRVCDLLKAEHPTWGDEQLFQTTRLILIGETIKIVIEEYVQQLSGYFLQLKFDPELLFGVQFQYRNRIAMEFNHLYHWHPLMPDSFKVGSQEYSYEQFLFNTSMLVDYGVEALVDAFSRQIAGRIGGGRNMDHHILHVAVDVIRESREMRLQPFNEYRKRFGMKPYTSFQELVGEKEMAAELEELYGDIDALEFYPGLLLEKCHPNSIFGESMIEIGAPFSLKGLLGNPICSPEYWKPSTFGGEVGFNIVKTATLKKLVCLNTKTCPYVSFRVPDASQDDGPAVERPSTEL

The target in data set [2] is T1, Polyunsaturated fatty acid lipoxygenase ALOX12 (Homo sapiens) (UniProt P18054).
T1 sequence (whole entry): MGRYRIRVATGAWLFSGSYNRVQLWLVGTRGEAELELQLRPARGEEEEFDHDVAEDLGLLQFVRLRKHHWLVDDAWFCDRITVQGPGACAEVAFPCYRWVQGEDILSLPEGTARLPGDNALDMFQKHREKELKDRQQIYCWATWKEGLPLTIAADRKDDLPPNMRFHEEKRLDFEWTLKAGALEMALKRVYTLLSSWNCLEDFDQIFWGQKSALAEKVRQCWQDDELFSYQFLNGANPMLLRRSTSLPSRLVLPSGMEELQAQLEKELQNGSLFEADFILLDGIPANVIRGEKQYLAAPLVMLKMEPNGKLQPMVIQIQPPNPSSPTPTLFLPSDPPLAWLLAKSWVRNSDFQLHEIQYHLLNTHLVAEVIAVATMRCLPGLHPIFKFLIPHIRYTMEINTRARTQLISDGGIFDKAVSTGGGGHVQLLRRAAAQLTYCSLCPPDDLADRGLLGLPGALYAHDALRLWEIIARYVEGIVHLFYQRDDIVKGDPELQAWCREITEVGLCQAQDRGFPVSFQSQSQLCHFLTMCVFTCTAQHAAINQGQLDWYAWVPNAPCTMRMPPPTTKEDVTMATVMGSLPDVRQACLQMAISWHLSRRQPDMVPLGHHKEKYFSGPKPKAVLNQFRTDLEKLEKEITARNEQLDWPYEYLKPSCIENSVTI
Nature of the data set: Inhibition of 12-LO in human neutrophils assessed as residual activity relative to control. The following applies: values are per cent of control.

Data set [3] can be described thus: Aqueous stability of the compound in at 2 uM in 10 mM aqueous ammonium bicarbonate at pH 7.9 assessed as formation of trans-6-(4'-hydroxy-3'-methoxyphenyl)-2,4-dioxo-5-hexenal measured as residual amount of compound by reversed phase liquid chromatography-coupled mass spectrometry. It counts as physicochemical. The following applies: buffer, pH 7.9, 2 µM. Put shortly:
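Compounds at 2 μM in 10 mM aqueous ammonium bicarbonate pH 7.9, incubated 30 min at 37 °C. Analysed by UPLC-MS on a C18 column, gradient acetonitrile/water with 0.07% formic acid, at 0.7 mL/min. Residual amount given as % of control; three to four independent experiments.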

The next data set concerns LNCaP. Nature of the data set: Cytotoxicity against human LNCAP cells assessed as cell viability after 24 hrs by MTT assay. The data set is classed as cell-based. Put shortly: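 LNCaP seeded at 10⁴ cells/well and exposed 24 h. MTT added, then 4 h at 37 °C, 5% CO2, dark. Medium removed and formazan dissolved in DMSO; absorbance at 570 nm.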
For the next data set, the system named is PBMC. Nature of the data set: Cytotoxicity against human PBMCs assessed as cell viability after 24 hrs by MTT assay. The data set is classed as cell-based. In short, it runs like this:
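Human PBMC (2 × 10⁵/well), 24 h exposure. MTT then 4 h at 37 °C in darkness. Formazan solubilized with 10% SDS in 20 mM HCl; absorbance 550 nm. Viability relative to untreated cells; IC50 derived.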
For orientation: Tetrazolium assays rely on reduction of a dye to a coloured formazan, in cell work by metabolically active cells.

The subject of data set [4] is Radical scavenging activity. Nature of the data set: Antioxidant activity assessed as DPPH free radical scavenging activity at 10 uM after 30 mins […] by spectrophotometric analysis. It counts as functional. In general terms: The DPPH test is a chemical assay of radical scavenging.
For the next data set, the target named is T2, Prostaglandin E synthase (Homo sapiens, UniProt O14684).
T2 sequence (O14684 whole entry): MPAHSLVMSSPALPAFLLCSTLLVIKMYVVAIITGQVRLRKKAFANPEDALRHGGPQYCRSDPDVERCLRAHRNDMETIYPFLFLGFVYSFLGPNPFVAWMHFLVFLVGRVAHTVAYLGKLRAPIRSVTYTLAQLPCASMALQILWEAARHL
Nature of the data set: Inhibition of mPGES1-mediated PGE2 production in microsomes of IL-1beta stimulated human A549 cells preincubated for 15 mins by RP-HPLC analysis. The data set is classed as cell-based. The following applies: read-out: IC50. In short, it runs like this:
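mPGES-1 source: microsomes of A549 cells treated 48 h with IL-1β 2 ng/mL, at 25−50 μg protein/mL in 0.1 M potassium phosphate pH 7.4 with 2.5 mM glutathione. Compound preincubation 15 min at 4 °C; PGH2 (20 μM final) for 1 min; FeCl2/citric acid stop with 11β-PGE2 internal standard. PGE2 by RP-HPLC.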

Data set [5] deals with T3, Polyunsaturated fatty acid 5-lipoxygenase (Homo sapiens, UniProt P09917).
T3 sequence (P09917 whole entry): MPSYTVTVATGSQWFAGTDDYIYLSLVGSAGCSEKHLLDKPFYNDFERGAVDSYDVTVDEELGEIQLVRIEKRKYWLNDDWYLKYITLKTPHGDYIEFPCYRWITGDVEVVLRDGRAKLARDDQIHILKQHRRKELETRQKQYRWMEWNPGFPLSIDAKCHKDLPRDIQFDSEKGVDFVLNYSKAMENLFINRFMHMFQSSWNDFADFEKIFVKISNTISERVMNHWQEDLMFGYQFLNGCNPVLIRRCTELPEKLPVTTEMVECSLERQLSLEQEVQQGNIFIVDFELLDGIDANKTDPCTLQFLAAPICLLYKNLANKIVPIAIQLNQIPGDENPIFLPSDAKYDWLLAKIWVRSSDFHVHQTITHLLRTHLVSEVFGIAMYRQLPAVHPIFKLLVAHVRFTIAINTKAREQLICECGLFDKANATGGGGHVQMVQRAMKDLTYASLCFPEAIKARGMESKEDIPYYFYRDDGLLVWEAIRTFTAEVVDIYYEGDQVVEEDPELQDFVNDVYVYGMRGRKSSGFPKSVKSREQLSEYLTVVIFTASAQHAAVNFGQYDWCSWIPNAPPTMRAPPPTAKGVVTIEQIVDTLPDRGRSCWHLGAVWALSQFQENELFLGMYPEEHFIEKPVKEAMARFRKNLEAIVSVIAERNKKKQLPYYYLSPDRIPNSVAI
Nature of the data set: Inhibition of human recombinant 5-LO expressed in Escherichia coli Bl21 (DE3) using arachidonic acid as substrate preincubated for 10 mins measured after 10 mins by RP-HPLC analysis. Put shortly:
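5-LO expressed from pT3-5LO in E. coli BL21(DE3), semi-purified on ATP-agarose, diluted in PBS with 1 mM EDTA and 1 mM ATP. Preincubated with compound 10 min at 4 °C, then 30 s at 37 °C. Started with 2 mM CaCl2 plus 20 μM arachidonic acid; 10 min at 37 °C; ice-cold methanol stop. Three to four experiments.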

Data set [6] has as its target T3, Polyunsaturated fatty acid 5-lipoxygenase. Kind of data set: Inhibition of 5-LO in human neutrophils using arachidonic acid as substrate preincubated for 15 mins measured after 10 mins by HPLC analysis. In short, it runs like this:
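Fresh human neutrophils, 1 × 10⁷/mL in PBS pH 7.4 with 1 mM CaCl2 and 1 mg/mL glucose, preincubated 15 min at 37 °C. LTB4, its all-trans isomers and 5-H(P)ETE by HPLC.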

For data set [7], the target named is T4, Prostaglandin G/H synthase 1 (Ovis aries) (UniProt P05979).
T4 sequence (whole entry): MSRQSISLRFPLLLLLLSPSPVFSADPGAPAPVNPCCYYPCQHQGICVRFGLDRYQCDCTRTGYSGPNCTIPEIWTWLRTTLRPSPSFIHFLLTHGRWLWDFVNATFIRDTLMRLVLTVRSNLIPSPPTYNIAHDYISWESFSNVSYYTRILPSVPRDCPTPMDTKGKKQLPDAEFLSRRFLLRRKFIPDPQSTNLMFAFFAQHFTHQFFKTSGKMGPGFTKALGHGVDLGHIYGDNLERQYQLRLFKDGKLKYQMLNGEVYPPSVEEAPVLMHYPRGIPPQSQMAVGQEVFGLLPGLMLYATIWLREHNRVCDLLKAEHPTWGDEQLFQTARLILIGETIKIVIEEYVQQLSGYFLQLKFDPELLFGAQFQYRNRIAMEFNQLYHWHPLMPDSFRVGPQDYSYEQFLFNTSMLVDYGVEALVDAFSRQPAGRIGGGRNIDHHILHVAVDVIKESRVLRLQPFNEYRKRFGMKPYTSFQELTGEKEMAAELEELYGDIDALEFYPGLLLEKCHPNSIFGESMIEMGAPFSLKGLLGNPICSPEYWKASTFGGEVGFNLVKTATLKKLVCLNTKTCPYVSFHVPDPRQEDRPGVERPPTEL
Kind of data set: Inhibition of purified ovine COX-1 assessed as residual activity by measuring formation of 12-HHT from arachidonic acid preincubated at 10 uM for 5 mins before substrate addition measured after 5 mins by HPLC analysis relative to control. In short, it runs like this:
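Purified ovine COX-1 (50 units) in 100 mM Tris pH 8 with 5 mM glutathione, 5 μM hemoglobin and 100 μM EDTA. Preincubated 5 min at 4 °C then 1 min at 37 °C. 5 μM arachidonic acid added; 12-HHT extracted after 5 min and measured by HPLC. Residual activity at 10 μM, three independent experiments.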

Calls of active or inactive are those of the source. The rule behind the calls is not given here. Some results are limits rather than exact numbers.

The IC50 is the concentration that inhibits the measured activity by half. In general, residual activity refers to the signal under treatment as a percentage of the control signal.

With `COc1cc(/C=C/C(=O)CC(=O)/C=C/c2cc(F)c(O)c(OC)c2)cc(F)c1O`, the IC50 is 7.5 µM in [1]; greater than 50 µM in the data set with LNCaP; greater than 50 µM with PBMC; 8.7 µM at Prostaglandin E synthase; 0.4 µM in [5]; 10 µM in [6]. Further, the residual activity in data set [2] is 69.7%. In data set [3], the Stability result is given as “Unstable”. In data set [4], the Activity turned out to be 61.4%. Further, the inhibition result in data set [7] is “inactive”.
